Publication PMC6684259 (Current biology : CB, 2019)

Key:
Eg5 (kinesin-5) [1] = target: T1, Eg5 (kinesin-5) (Xenopus laevis, UniProt P28025); assay: microtubule shrinkage assay with purified Eg5M in AMPPNP; assay type: biochemical
T1 sequence (P28025 1-368): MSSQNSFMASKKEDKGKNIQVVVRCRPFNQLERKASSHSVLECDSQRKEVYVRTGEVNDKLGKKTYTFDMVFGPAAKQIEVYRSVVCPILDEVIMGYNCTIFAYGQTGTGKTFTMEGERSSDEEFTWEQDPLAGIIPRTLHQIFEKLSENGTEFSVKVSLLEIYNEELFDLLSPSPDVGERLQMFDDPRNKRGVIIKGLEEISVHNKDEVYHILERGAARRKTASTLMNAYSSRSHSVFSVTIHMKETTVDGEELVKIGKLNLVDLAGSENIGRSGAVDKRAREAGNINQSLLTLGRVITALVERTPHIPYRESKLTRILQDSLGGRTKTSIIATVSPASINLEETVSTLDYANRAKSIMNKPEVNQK

Eg5 (kinesin-5) [2] = target: T1, Eg5 (kinesin-5); assay: microtubule shrinkage assay with purified Eg5M plus inhibitor; assay type: biochemical
Method in brief: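 Shrinkage run in BRB80 with oxygen scavenger and 0.2 mg/mL casein. Microtubules are grown from Cy5/biotin GMPCPP seeds with TMR-labeled bovine brain tubulin, 5 mM Mg-ATP and 2 mM Mg-GTP, ±His-purified motor (E. coli-expressed), for 20 min at 37°C. Catastrophe is triggered by flowing in 22°C tubulin-free buffer holding the same motor concentration. Shrinkage velocities come from tracked ends imaged on stage.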

| SMILES | microtubule shrinkage assay with purified Eg5M in AMPPNP (TIRF) (Eg5 (kinesin-5) [1]) [nm/s] | microtubule shrinkage assay with purified Eg5M plus inhibitor (TIRF) (Eg5 (kinesin-5) [2]) [nm/s] |
| --- | --- | --- |
| Nc1ncnc2c1ncn2[C@@H]1O[C@H](CO[P@](=O)(O)O[P@](=O)(O)NP(=O)(O)O)[C@@H](O)[C@H]1O [AMPPNP] | 0.5 |  |
| CC(C)(C)c1ccc2cc(C#N)c(C#N)cc2c1 [BRD9876] |  | 0.2 |
